Results: ChEMBL document CHEMBL1126647, “Fluorine-18-labeled progestin ketals: synthesis and target tissue uptake selectivity of potential imaging agents for receptor-positive breast tumors” (J Med Chem, 1993)

Columns and labels:
[1] = molecular target: T1, Progesterone receptor (Rattus norvegicus) (UniProt Q63449); assay: Tissue distribution in ovaries 1 hr after [18F]4 injection into estrogen-primed immature rats at low dose; format: functional, tissue-based; conditions: Female gonad
T1 sequence (whole entry): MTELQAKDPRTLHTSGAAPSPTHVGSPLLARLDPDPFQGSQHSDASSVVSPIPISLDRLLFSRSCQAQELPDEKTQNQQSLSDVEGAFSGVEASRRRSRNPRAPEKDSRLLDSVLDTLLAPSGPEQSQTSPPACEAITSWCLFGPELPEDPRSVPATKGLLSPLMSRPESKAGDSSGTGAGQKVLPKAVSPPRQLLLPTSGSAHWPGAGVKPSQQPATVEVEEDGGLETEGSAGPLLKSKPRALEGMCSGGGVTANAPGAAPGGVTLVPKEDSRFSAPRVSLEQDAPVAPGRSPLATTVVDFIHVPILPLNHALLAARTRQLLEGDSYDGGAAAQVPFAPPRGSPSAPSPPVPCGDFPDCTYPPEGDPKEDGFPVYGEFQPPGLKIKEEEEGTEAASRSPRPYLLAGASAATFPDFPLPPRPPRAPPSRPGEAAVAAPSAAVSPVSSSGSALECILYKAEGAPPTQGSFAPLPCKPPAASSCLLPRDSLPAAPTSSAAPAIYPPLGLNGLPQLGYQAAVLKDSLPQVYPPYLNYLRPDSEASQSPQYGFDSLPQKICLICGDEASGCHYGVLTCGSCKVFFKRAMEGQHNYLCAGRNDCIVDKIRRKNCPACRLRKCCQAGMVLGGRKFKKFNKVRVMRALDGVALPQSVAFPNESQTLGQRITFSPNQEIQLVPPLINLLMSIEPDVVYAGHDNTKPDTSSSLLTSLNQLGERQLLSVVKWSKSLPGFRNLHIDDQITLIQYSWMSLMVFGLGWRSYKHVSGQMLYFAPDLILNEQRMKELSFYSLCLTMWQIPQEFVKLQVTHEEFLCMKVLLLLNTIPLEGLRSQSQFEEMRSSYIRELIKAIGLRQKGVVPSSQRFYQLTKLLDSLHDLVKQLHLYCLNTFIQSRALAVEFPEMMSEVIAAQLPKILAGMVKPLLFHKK
In short: (§1)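 Estrogen-primed immature female Sprague-Dawley rats (estradiol 5 μg s.c. daily ×2, used 24 h later) were given a reduced tracer dose of 30 μCi in 0.04 mL 10% ethanol/saline, tail vein iv, under ether. Decapitated at 1 h; organs weighed and gamma-counted. Results as %ID/g or uterus/tissue ratio, mean ± SD, n = 5.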

[2] = molecular target: T1, Progesterone receptor (Rattus norvegicus); assay: Tissue distribution in muscle 1 hr after [18F]4 injection into estrogen-primed immature rats at normal dose; format: functional, tissue-based
In short: (§2)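 Female Sprague-Dawley rats, 23 days old, primed with estradiol 5 μg s.c. in 20% ethanol/sunflower oil on two days and used 24 h later. Under ether, they received 51 μCi tracer (30 Ci/mmol) iv via the tail vein in 0.1 mL 10% ethanol/saline. Killed by decapitation at 1 h; tissues weighed and gamma-counted. Results as %ID/g or tissue ratios, mean ± SD, n = 5.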

[3] = molecular target: T1, Progesterone receptor (Rattus norvegicus); assay: Tissue distribution in uterus/blood 3 hr after [18F]4 injection into estrogen-primed immature rats at low dose; format: functional, tissue-based
[4] = molecular target: T1, Progesterone receptor (Rattus norvegicus); assay: Tissue distribution in bone 1 hr after [18F]-4 injection into estrogen-primed immature rats co-injected with uterine uptake blocker (ORG 2058); format: functional, tissue-based; conditions: Bone element
In short: (§3)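 Blocking group: estrogen-primed immature female Sprague-Dawley rats (estradiol 5 μg s.c. ×2 days, used 24 h later). ORG 2058 18 μg was co-injected with the tracer dose iv via tail vein, 0.2 mL injection volume in 10% ethanol/saline. Killed 1 h later; tissues weighed and gamma-counted. Results as %ID/g or ratios, mean ± SD, n = 5.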

[5] = molecular target: T1, Progesterone receptor (Rattus norvegicus); assay: Tissue distribution in kidney 1 hr after [18F]4 injection into estrogen-primed immature rats at low dose; format: functional, tissue-based; in short: as §1
[6] = molecular target: T1, Progesterone receptor (Rattus norvegicus); assay: Tissue distribution in muscle 3 hr after [18F]4 injection into estrogen-primed immature rats; format: functional, tissue-based
In short: (§4)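 Immature female Sprague-Dawley rats, estradiol-primed (5 μg s.c. in 20% ethanol/sunflower oil, two successive days, used 24 h later). Tracer (30 Ci/mmol) in 10% ethanol/saline was injected iv into the tail vein under ether anesthesia. Animals were decapitated 3 h postinjection; organs weighed and gamma-counted. %ID/g, mean ± SD, n = 5.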

[7] = molecular target: T1, Progesterone receptor (Rattus norvegicus); assay: Relative binding affinity for progesterone receptor compared to R5020
[8] = molecular target: T1, Progesterone receptor (Rattus norvegicus); assay: Tissue distribution in brain 1 hr after [18F]4 injection into estrogen-primed immature rats at normal dose; format: functional, tissue-based; in short: as §2
[9] = molecular target: T1, Progesterone receptor (Rattus norvegicus); assay: Tissue distribution in blood 1 hr after [18F]4 injection into estrogen-primed immature rats at normal dose; format: functional, tissue-based; in short: as §2
[10] = Partition coefficient (logP); format: physicochemical; conditions: octanol/water
In short: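 Octanol/water partition measured as log P by the Minick method. For some reference progestins, log P was also measured by shake flask.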

[11] = molecular target: T1, Progesterone receptor (Rattus norvegicus); assay: Tissue distribution in lung 1 hr after [18F]4 injection into estrogen-primed immature rats at normal dose; format: functional, tissue-based; in short: as §2
[12] = molecular target: T1, Progesterone receptor (Rattus norvegicus); assay: Tissue distribution in blood 1 hr after [18F]4 injection into estrogen-primed immature rats co-injected uterine uptake blocker (ORG 2058); format: functional, tissue-based; in short: as §3
[13] = molecular target: T1, Progesterone receptor (Rattus norvegicus); assay: Tissue distribution in ovaries 3 hr after [18F]4 injection into estrogen-primed immature rats; format: functional, tissue-based; conditions: Female gonad; in short: as §4

Structure (SMILES)	Injected dose/g [1]	Injected dose/g [2]	uterus/blood ratio [3]	Injected dose/g [4]	Injected dose/g [5]	Injected dose/g [6]	relative binding affinity (RBA) [7]	Injected dose/g [8]	Injected dose/g [9]	logP [10]	Injected dose/g [11]	Injected dose/g [12]	Injected dose/g [13]
C[C@@]1(c2ccc(F)cc2)O[C@@H]2CC3C4CCC5=CC(=O)CC[C@@H]5C4CC[C@]3(C)[C@]2(C(=O)CO)O1 (stereo partly specified)	2.66%	0.44%	38	0.6%	1.57%	0.16%	240	0.34%	0.26%	4.92	0.6%	0.23%	1.78%
CC(=O)[C@@]12O[C@](C)(c3ccc(F)cc3)O[C@@H]1CC1C3CCC4=CC(=O)CC[C@]4(C)C3CC[C@@]12C (stereo partly specified)	3.68%	0.82%	7.57	1.44%	2.27%	0.49%	53	0.56%	0.47%	5.71	1.3%	0.43%	2.19%
